Measured values pooled from the literature.
Each line is one published result; the experiments were not run side by side.
PIK3CA H1047Y: Phosphatidylinositol 4,5-bisphosphate 3-kinase catalytic subunit alpha isoform (PIK3CA, Homo sapiens, UniProt P42336, H1047Y)
PIK3CA H1047L: Phosphatidylinositol 4,5-bisphosphate 3-kinase catalytic subunit alpha isoform (PIK3CA, Homo sapiens, UniProt P42336, H1047L)
PIK3CA E545K: Phosphatidylinositol 4,5-bisphosphate 3-kinase catalytic subunit alpha isoform (PIK3CA, Homo sapiens, UniProt P42336, E545K)
PIK3CA M1043I: Phosphatidylinositol 4,5-bisphosphate 3-kinase catalytic subunit alpha isoform (PIK3CA, Homo sapiens, UniProt P42336, M1043I)
PIK3CA: Phosphatidylinositol 4,5-bisphosphate 3-kinase catalytic subunit alpha isoform (PIK3CA, Homo sapiens, UniProt P42336)
PIK3CA E545A: Phosphatidylinositol 4,5-bisphosphate 3-kinase catalytic subunit alpha isoform (PIK3CA, Homo sapiens, UniProt P42336, E545A)
PIK3CA I800L: Phosphatidylinositol 4,5-bisphosphate 3-kinase catalytic subunit alpha isoform (PIK3CA, Homo sapiens, UniProt P42336, I800L)
PIK3CA Q546K: Phosphatidylinositol 4,5-bisphosphate 3-kinase catalytic subunit alpha isoform (PIK3CA, Homo sapiens, UniProt P42336, Q546K)
PIK3CA C420R: Phosphatidylinositol 4,5-bisphosphate 3-kinase catalytic subunit alpha isoform (PIK3CA, Homo sapiens, UniProt P42336, C420R)
PIK3CA E542K: Phosphatidylinositol 4,5-bisphosphate 3-kinase catalytic subunit alpha isoform (PIK3CA, Homo sapiens, UniProt P42336, E542K)

SMILES	target	assay	conditions	remaining binding [%]
CCN1CCN(Cc2ccc(C(=O)Nc3ccc(C)c(Oc4ccc5c(c4)CC(=O)N5)c3)cc2C(F)(F)F)CC1	PIK3CA H1047Y	binding, competition with immobilised ligand	1 µM	100
O=C(c1ccc(Nc2ncc(Cl)c(-c3ccc(Cl)s3)n2)cc1)N1CCC(N2CCCC2)CC1	PIK3CA H1047L	binding, competition with immobilised ligand	1 µM	100
Cn1nc(C(F)(F)F)cc1-c1cnc(N2CCc3cc(S(=O)(=O)Nc4c(F)cc(Cl)cc4F)cc(N4CCCC4=O)c32)nc1	PIK3CA E545K	cell-free assay, competition with immobilised ligand	1 µM	82
Cc1cc(-c2cc(C(F)(F)F)ccc2O[C@H]2C[C@@]2(CNS(=O)(=O)c2ccc([N+](=O)[O-])cc2)c2ccc(F)cc2F)[nH]n1	PIK3CA M1043I	cell-free assay, competition with immobilised ligand	0.3 µM	8.1
O=C1CCc2cc(Nc3cc(OC4CCOCC4)c([N+](=O)[O-])cc3Cl)ccc2N1	PIK3CA	cell-free assay, competition with immobilised ligand	1 µM	79
CNC(=O)[C@@H]1CC[C@@H](n2c(-c3ccc4cnccc4c3)nc3ccc(C(=O)NCc4cccc(C(N)=O)c4)cc32)C1	PIK3CA E545A	binding, competition with immobilised ligand	1 µM	89
COc1cc(-c2cn(C3CCc4ccccc4N(CC(F)(F)F)C3=O)nn2)ccc1-n1ccc(C)n1 (stereo not drawn)	PIK3CA I800L	cell-free assay, competition with immobilised ligand	1 µM	76
C[C@@H](c1ccc(-n2cnc3c(N)ncnc32)cc1)N1CCc2nn(C)c(Cc3ccccc3)c2C1=O	PIK3CA H1047Y	binding, competition with immobilised ligand	0.1 µM	78
COc1cnc(Nc2cccc(S(N)(=O)=O)c2)nc1N1CCN(c2ccccc2)C(=O)C1	PIK3CA	binding, competition with immobilised ligand	1 µM	100
O=C(N1CCS(=O)(=O)CC1)N1C[C@H](c2ccc(OC(F)(F)F)cc2)C[C@H](c2nc(C3CC3)no2)C1	PIK3CA Q546K	cell-free assay, competition with immobilised ligand	1 µM	83
C=CC(=O)N1CCC(C(=O)NCC(=O)N2CCN(c3nc(-c4cnc(N)nc4C(F)F)nc(N4CCOCC4)n3)CC2)CC1	PIK3CA E545K	binding, competition with immobilised ligand	1 µM	0
c1cncc(-c2cccc(Nc3nccc(NC4CCCCC4)n3)c2)c1	PIK3CA C420R	binding, competition with immobilised ligand	10 µM	73
COc1ncc2cc3ccccc3nc2c1C#N	PIK3CA I800L	cell-free assay, competition with immobilised ligand	5 µM	86
F[C@@H]1CCN(c2nccc(-c3cnn4ncccc34)n2)C1	PIK3CA E545K	binding	1 µM	100
O=C(Nc1c[nH]nc1C(=O)NC1CCNCC1)c1cc(F)cc(F)c1	PIK3CA I800L	binding, competition with immobilised ligand	1 µM	81
COc1cnc(Nc2cccc(S(N)(=O)=O)c2)nc1N1CCN(c2ccccc2)CC1	PIK3CA E545K	binding, competition with immobilised ligand	1 µM	72
C[C@@H]1CCN(c2nccc(-c3cnn4ncccc34)n2)C1	PIK3CA H1047Y	binding	1 µM	93
NS(=O)(=O)c1cc(NC(=O)C2(c3ccccc3Cl)CC2)ccc1Oc1cccc(Cl)c1	PIK3CA H1047Y	cell-free assay, competition with immobilised ligand	1 µM	76

SMILES	target	assay	conditions	remaining binding [%]
CN1CCN(c2ccc(Nc3nccc(-c4ccccc4)n3)cc2C(F)(F)F)CC1	PIK3CA H1047L	binding	10 µM	55
CN(C)c1ncc(F)c(-c2cnn3ncccc23)n1	PIK3CA E542K	binding	1 µM	69
O=C(NCCCN1CCOCC1)c1ccc(Nc2ncc(Cl)c(-c3ccc(Cl)s3)n2)cc1	PIK3CA I800L	binding, competition with immobilised ligand	1 µM	85
Nc1ncc2c(n1)-c1c([nH]c3ccc(C#CC4CC4)cc13)CCCC2	PIK3CA E542K	binding, competition with immobilised ligand	1 µM	91
CN(CCCC(F)(F)F)c1nccc(-c2cnn3ncccc23)n1	PIK3CA I800L	binding	1 µM	100
CN1CCN(c2ccc(Nc3nccc(-c4cccc([N+](=O)[O-])c4)n3)cc2C(F)(F)F)CC1	PIK3CA E545A	binding	10 µM	58
CN(C)c1nccc(-c2cnc3ncccn23)n1	PIK3CA I800L	binding	1 µM	63
O=C(c1ccc(Nc2ncc(Cl)c(-c3cc4ccccc4s3)n2)cc1)N1CCC(N2CCCC2)CC1	PIK3CA Q546K	binding, competition with immobilised ligand	1 µM	90
CN(c1nccc(-c2cnn3ncccc23)n1)C1CC1	PIK3CA H1047L	binding	1 µM	100
O=C(c1ccc(Nc2nccc(-c3cc4ccccc4s3)n2)cc1)N1CCC(N2CCCC2)CC1	PIK3CA C420R	binding, competition with immobilised ligand	1 µM	88
N[C@@H]1CCN(c2nccc(-c3cnn4ncccc34)n2)C1	PIK3CA E545K	binding	1 µM	100
C[C@@H]1CN(c2cc(-c3n[nH]c4ccc(OC5(C)CC5)cc34)ncn2)C[C@H](C)O1	PIK3CA H1047L	cell-free assay, competition with immobilised ligand	0.1 µM	87
O=C(NCC1CCOCC1)c1n[nH]cc1NC(=O)c1c(F)cccc1F	PIK3CA I800L	binding, competition with immobilised ligand	1 µM	77
CS(=O)(=O)N1CCCC(NC(=O)[C@H](CCC2CCCCC2)NC(=O)c2ccc(CNC(=O)c3cnc4ccccn34)cc2)C1 (stereo partly drawn)	PIK3CA	binding, competition with immobilised ligand	1 µM	37
Cc1c(-c2ccccc2)oc2c(C(=O)OCCN3CCCCC3)cccc2c1=O	PIK3CA	cell-free assay, competition with immobilised ligand	0.1 µM	100
Cc1c(C(=O)O)cc(-c2ccc(C3CCNCC3)cc2)c2ccc(-c3ccc(C(F)(F)F)cc3)cc12	PIK3CA H1047Y	cell-free assay, competition with immobilised ligand	1 µM	100
O=C(NCCCN1CCOCC1)c1ccc(Nc2nccc(-c3cc4ccccc4s3)n2)cc1	PIK3CA M1043I	binding, competition with immobilised ligand	1 µM	80
CCN(CC)Cc1cc(Nc2ccnc3cc(Cl)ccc23)ccc1O	PIK3CA	cell-free assay, competition with immobilised ligand	0.1 µM	97
